Data from ChEMBL document CHEMBL1121850, “Synthesis of peptide analogues of prothrombin precursor sequence 5-9. Substrate specificity of vitamin K dependent carboxylase” (J Med Chem, 1981).
Numbered stars: 1 amine (or outer) side, 2 acyl side, 3 side chain; on linkers, the order of the positions; unused ones are H or OH. Square brackets hold non-standard residues; d marks the D form. Peptide text beside a SMILES is read from it. * marks the point of attachment. ξ: configuration not given here. Pyrrolidin1yl(2S-Ac) = CC(=O)[C@@H]1CCCN1*; ξF = NC(Cc1ccccc1)C(=O)O; X1 = CO[C@H](CC(C)C)N*; Boc = CC(C)(C)OC(=O)*; CO = O=C([*:1])[*:2]; OtBu = CC(C)(C)O*

Tests used:
[1] = target: T1, Vitamin K-dependent gamma-carboxylase (Rattus norvegicus) (UniProt O88496); assay: Relative activity for […] rat liver vitamin K dependent carboxylase mediated carboxylation of pentapeptide at 1 mM.; format: functional, tissue-based
T1 sequence (whole entry): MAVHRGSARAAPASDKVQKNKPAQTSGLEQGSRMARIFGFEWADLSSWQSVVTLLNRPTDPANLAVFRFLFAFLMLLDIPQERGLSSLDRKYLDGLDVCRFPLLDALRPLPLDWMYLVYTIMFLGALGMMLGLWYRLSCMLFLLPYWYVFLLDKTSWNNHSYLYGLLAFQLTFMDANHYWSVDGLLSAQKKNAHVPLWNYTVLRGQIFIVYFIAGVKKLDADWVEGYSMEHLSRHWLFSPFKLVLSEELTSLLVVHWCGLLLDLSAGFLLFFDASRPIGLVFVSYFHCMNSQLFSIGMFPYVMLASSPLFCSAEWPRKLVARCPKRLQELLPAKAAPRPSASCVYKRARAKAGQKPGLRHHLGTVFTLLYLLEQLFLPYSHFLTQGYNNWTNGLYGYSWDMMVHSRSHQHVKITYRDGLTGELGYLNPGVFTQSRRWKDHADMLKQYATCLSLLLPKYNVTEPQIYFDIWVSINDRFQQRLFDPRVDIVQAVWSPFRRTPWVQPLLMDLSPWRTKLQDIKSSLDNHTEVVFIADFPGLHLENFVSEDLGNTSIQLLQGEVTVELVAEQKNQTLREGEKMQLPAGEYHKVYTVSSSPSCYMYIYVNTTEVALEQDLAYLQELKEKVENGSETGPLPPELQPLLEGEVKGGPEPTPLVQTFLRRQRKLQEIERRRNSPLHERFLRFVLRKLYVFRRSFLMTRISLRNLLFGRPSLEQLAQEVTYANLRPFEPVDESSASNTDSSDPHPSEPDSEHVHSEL
Summary of the method: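 Carboxylase source was Triton-solubilized liver microsomes from vitamin K-deficient rats, pellets KCl-washed. Peptide at 1 mM was incubated with NaH¹⁴CO₃ and vitamin K-H₂ (in ethanol) at 17 °C for 10–20 min. Read-out was ¹⁴CO₂ in TCA-soluble material, with the ethanol-only background subtracted. Activity is given as % of the 1 mM reference pentapeptide on the same preparation; duplicate incubations.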

[2] = Michaelis constant was determined; format: ADME

SMILES | Relative activity [1] [%] | Km [2] [mM]
COC(=O)[C@@H](CC(C)C)NC(=O)[C@H](CCC(=O)O)NC(=O)[C@H](CCC(=O)O)NC(=O)[C@H](CC(C)C)NC(=O)OC(C)(C)C | 77 | 
CC(C)(C)OC(=O)N[C@H](CCC(=O)O)C(=O)OCc1ccccc1 | 5 | 
COC(=O)[C@H](CC(C)C)NC(=O)[C@H](CCC(=O)O)NC(=O)[C@H](CCC(=O)O)NC(=O)[C@@H](CC(C)C)NC(=O)OC(C)(C)C | 55 | 
CC(C)C[C@H](NC(=O)[C@H](CCC(=O)O)NC(=O)[C@H](CC(C)C)NC(=O)[C@H](CCC(=O)O)NC(=O)[C@H](Cc1ccccc1)NC(=O)O)C(=O)O (HELM PEPTIDE1{[O=C(O)[*:2]].F.E.L.E.L}$$$$V2.0) | < 1 | 
CC(C)(C)OC(=O)N[C@H](CCC(=O)O)C(=O)NCc1ccccc1 | < 1 | 
COC(=O)[C@H](CCC(=O)O)NC(=O)[C@H](C)NC(=O)[C@H](CCC(=O)O)NC(=O)[C@H](CC(C)C)NC(=O)N1CCC[C@H]1C(C)=O ({Pyrrolidin1yl(2S-Ac)-CO}-LEAE-OMe) | 25 | 
COC(=O)NC(=O)[C@H](CCC(=O)O)NC(=O)[C@H](C)NC(=O)[C@H](CCC(=O)O)NC(=O)OC(C)(C)C | 4 | 
CO[C@H](CC(C)C)NC(=O)[C@H](CCC(=O)O)NC(=O)[C@H](CCC(=O)O)NC(=O)[C@H](CC(C)C)NC(=O)C(Cc1ccccc1)NC(=O)OC(C)(C)C (stereo partly drawn) (Boc-[ξF]LEE-X1) | 24 | 
CO[C@@H](CC(C)C)NC(=O)[C@@H](CCC(=O)O)NC(=O)OC(C)(C)C | < 1 | 
COC(=O)[C@H](CC(C)C)NC(=O)[C@@H](CCC(=O)O)NC(=O)[C@H](CCC(=O)O)NC(=O)OC(C)(C)C | < 1 | 
COC(=O)[C@H](CC(C)C)NC(=O)[C@H](CCC(=O)O)NC(=O)[C@@H](CCC(=O)O)NC(=O)OC(C)(C)C | < 1 | 
COC(=O)[C@H](CC(C)C)NC(=O)[C@@H](CCC(=O)O)NC(=O)[C@@H](CCC(=O)O)NC(=O)[C@H](CC(C)C)NC(=O)[C@H](Cc1ccccc1)NC(=O)OC(C)(C)C | < 1 | 
CC(C)C[C@H](NC(=O)[C@H](CO)NC(=O)[C@H](CCC(=O)O)NC(=O)[C@H](CC(C)C)NC(=O)[C@H](C)NC(=O)[C@H](CCC(=O)O)NC(=O)[C@@H](N)Cc1ccccc1)C(=O)O (H-FEALESL-OH) | 6 | 
COC(=O)NC(=O)[C@H](CC(C)C)NC(=O)[C@H](CCC(=O)O)NC(=O)C(CC(=O)O)NC(=O)OC(C)(C)C (stereo partly drawn) | 11 | 
COC(=O)NC(=O)[C@H](CC(C)C)NC(=O)[C@H](CC(=O)O)NC(=O)C(CC(=O)O)NC(=O)OC(C)(C)C (stereo partly drawn) | < 1 | 
COC(=O)[C@H](CC(C)C)NC(=O)[C@@H](CCC(=O)O)NC(=O)[C@H](CCC(=O)O)NC(=O)[C@H](CC(C)C)NC(=O)[C@H](Cc1ccccc1)NC(=O)OC(C)(C)C | < 1 | 
COC(=O)[C@H](CC(C)C)NC(=O)[C@H](CCC(=O)O)NC(=O)[C@H](CCC(=O)O)NC(=O)OC(C)(C)C | 107 | 
COC(=O)NC(=O)[C@H](CC(C)C)NC(=O)[C@H](CCC(=O)O)NC(=O)C(CCC(=O)O)NC(=O)OC(C)(C)C (stereo partly drawn) | < 1 | 
COC(=O)[C@H](CC(C)C)NC(=O)[C@H](CCC(=O)O)NC(=O)[C@H](CCC(=O)O)NC(=O)[C@H](C)NC(=O)OC(C)(C)C (HELM PEPTIDE1{[CC(C)(C)OC(=O)[*:2]].A.E.E.L.[CO[*:1]]}$$$$V2.0) | 19 | 

SMILES | Relative activity [1] [%] | Km [2] [mM]
COC(=O)[C@H](CC(C)C)NC(=O)[C@H](CCC(=O)O)NC(=O)[C@H](CCC(=O)O)NC(=O)CNC(=O)OC(C)(C)C (HELM PEPTIDE1{[CC(C)(C)OC(=O)[*:2]].G.E.E.L.[CO[*:1]]}$$$$V2.0) | 6 | 
CC(C)C[C@H](NC(=O)[C@H](CCC(=O)O)NC(=O)[C@H](CCC(=O)O)NC(=O)[C@H](C)NC(=O)[C@@H](N)Cc1ccccc1)C(=O)O (H-FAEEL-OH) | 72 | 
CC(C)C[C@H](NC(=O)[C@H](CCC(=O)O)NC(=O)[C@@H](CCC(=O)O)NC(=O)[C@H](CC(C)C)NC(=O)[C@@H](N)Cc1ccccc1)C(=O)O | 100 | 4
COC(=O)NC(=O)[C@H](CC(C)C)NC(=O)[C@H](CCCC(=O)O)NC(=O)C(CCCC(=O)O)NC(=O)OC(C)(C)C (stereo partly drawn) | < 1 | 
CO[C@H](CC(C)C)NC(=O)[C@H](CCC(=O)O)NC(=O)[C@H](CCC(=O)O)NC(=O)[C@H](CC(C)C)NC(=O)OC(C)(C)C | 77 | 
COC(=O)[C@H](CC(C)C)NC(=O)[C@H](CCC(=O)O)NC(=O)[C@@H](CCC(=O)O)NC(=O)[C@H](CC(C)C)NC(=O)[C@H](Cc1ccccc1)NC(=O)OC(C)(C)C | < 1 | 
COC(=O)[C@H](CC(C)C)NC(=O)[C@@H](CCC(=O)O)NC(=O)[C@@H](CCC(=O)O)NC(=O)OC(C)(C)C | < 1 | 
COC(=O)[C@@H](CC(C)C)NC(=O)[C@H](CCC(=O)O)NC(=O)[C@H](CCC(=O)O)NC(=O)OC(C)(C)C | 19 | 
COC(=O)[C@@H](CC(C)C)NC(=O)[C@H](CCC(=O)O)NC(=O)[C@H](CCC(=O)O)NC(=O)[C@@H](CC(C)C)NC(=O)OC(C)(C)C | 19 | 
COC(=O)NC(=O)[C@H](CC(C)C)NC(=O)[C@H](CCC(=O)O)NC(=O)C(CCSC)NC(=O)CC(C)C (stereo partly drawn) | 6 | 
COC(=O)NC(=O)[C@H](CC(C)C)NC(=O)[C@H](CC(=O)O)NC(=O)C(CCC(=O)O)NC(=O)OC(C)(C)C (stereo partly drawn) | 11 | 
COC(=O)[C@H](CCC(=O)O)NC(=O)[C@H](C)NC(=O)[C@H](CCC(=O)O)NC(=O)[C@H](CC(C)C)NC(=O)OC(C)(C)C (HELM PEPTIDE1{[CC(C)(C)OC(=O)[*:2]].L.E.A.E.[CO[*:1]]}$$$$V2.0) | 46 | 
CC(C)C[C@H](NC(=O)[C@H](CCC(=O)O)NC(=O)[C@H](CCC(=O)O)NC(=O)CNC(=O)[C@@H](N)Cc1ccccc1)C(=O)O (H-FGEEL-OH) | 4 | 
COC(=O)[C@H](CCC(=O)O)NC(=O)[C@H](C)NC(=O)[C@H](CCC(=O)O)NC(=O)[C@H](CC(C)C)NC(=O)N1CCC[C@H]1C(=O)OC(C)(C)C ({OtBu-Pro-CO}-LEAE-OMe) | 19 | 
CC(C)C[C@H](NC(=O)[C@H](CCC(=O)O)NC(=O)[C@H](CCC(=O)O)NC(=O)[C@@H](N)CC(C)C)C(=O)O (H-LEEL-OH) | 8 | 
CC(C)C[C@H](NC(=O)[C@H](CCC(=O)O)NC(=O)[C@H](CCC(=O)O)NC(=O)[C@H](CC(C)C)NC(=O)[C@H](Cc1ccccc1)NC(=O)c1ccccc1)C(=O)O (HELM PEPTIDE1{[O=C(c1ccccc1)[*:2]].F.L.E.E.L}$$$$V2.0) | 27 | 
COC(=O)[C@H](CC(C)C)NC(=O)[C@H](CCC(=O)O)NC(=O)[C@H](CCC(=O)O)NC(=O)CNC(=O)[C@H](Cc1ccccc1)NC(=O)OC(C)(C)C (HELM PEPTIDE1{[CC(C)(C)OC(=O)[*:2]].F.G.E.E.L.[CO[*:1]]}$$$$V2.0) | 25 | 
CCC(=O)N[C@@H](Cc1ccccc1)C(=O)N[C@@H](CC(C)C)C(=O)N[C@@H](CCC(=O)O)C(=O)N[C@@H](CCC(=O)O)C(=O)N[C@@H](CC(C)C)C(=O)O (HELM PEPTIDE1{[CCC(=O)[*:2]].F.L.E.E.L}$$$$V2.0) | 149 | 
